From ChEMBL document CHEMBL1150874, “Antiviral phenylpropanoid glycosides from the medicinal plant Markhamia lutea” (J Nat Prod, 1998)
≈ marks a conversion by molar mass, not a printed value.

Legend:
[1] = Selectivity index, […] for human Hep2 cells administered 3 hrs after infection; format: functional, HEp-2
In short: (§1)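 RSV (Long, CPE) in Hep-2 cells, seeded the day before at 10 000 cells/well in high-glucose DMEM with 2% or 10% heat-inactivated FBS. Virus (3000 PFU) or medium alone was adsorbed for 3 h at 37 °C, then 3-fold dilutions were added (eight concentrations, 830-0.38 or […] final). Incubation was 3 days at 37 °C, then neutral red stain. EC50 and IC50 were in µg/mL; SI = IC50/EC50.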

[2] = Selectivity index, ratio of EC50 for RSV long by cytopathic effect over IC50 for human Hep2 cells; format: functional, HEp-2
[3] = system: Respiratory syncytial virus; assay: Antiviral activity against RSV A-2 infected in human Hep2 cells after 3 days by plaque neutralization assay; format: functional, organism-based; settings: HEp-2, 72 h
[4] = system: Respiratory syncytial virus; assay: Antiviral activity against RSV infected in human Hep2 cells assessed as virus-induced cytopathic effect administered 3 hrs postinfection; format: functional, organism-based; settings: HEp-2, 3 h; in short: as §1
[5] = Cytotoxicity against HSV1 infected human Hep2 cells after 3 days; format: cell-based; settings: HEp-2, 72 h
[6] = Cytotoxicity against VZV 3CV-1 infected human Hep2 cells after 3 days; format: cell-based; settings: HEp-2, 72 h
[7] = Cytotoxicity against HSV2 infected human Hep2 cells after 3 days; format: cell-based; settings: HEp-2, 72 h
[8] = Cytotoxicity against RSV long infected human Hep2 cells after 3 days; format: cell-based; settings: HEp-2, 72 h
[9] = Cytotoxicity against human Hep2 cells administered 3 hrs postinfection; format: cell-based; settings: HEp-2, 3 h; in short: as §1
[10] = Cytotoxicity against mCMV RM-461 infected human Hep2 cells after 3 days; format: cell-based; settings: HEp-2, 72 h
[11] = system: Respiratory syncytial virus; assay: Antiviral activity against RSV long infected in human Hep2 cells assessed as virus-induced cytopathic effect after 3 days; format: functional, organism-based; settings: HEp-2, 72 h
[12] = Selectivity index, ratio of EC50 for mCMV RM461 by cytopathic effect over IC50 for human Hep2 cells; format: functional, HEp-2
Murine cytomegalovirus = assay: Antiviral activity against mCMV RM461 infected in human Hep2 cells assessed as virus-induced cytopathic effect after 3 days; settings: HEp-2, 72 h
Human alphaherpesvirus 3 = assay: Antiviral activity against VZV 3CV-1 infected in human Hep2 cells after 3 days by plaque neutralization assay; format: functional, organism-based; settings: Human alphaherpesvirus 3, HEp-2, 72 h
Human alphaherpesvirus 2 = assay: Antiviral activity against HSV2 infected in human Hep2 cells assessed as virus-induced cytopathic effect after 3 days; format: functional, organism-based; settings: Human alphaherpesvirus 2, HEp-2, 72 h
[13] = Selectivity index, ratio of EC50 for HSV1 by cytopathic effect over IC50 for human Hep2 cells; format: functional, HEp-2
[14] = Selectivity index, ratio of EC50 for HSV2 by cytopathic effect over IC50 for human Hep2 cells; format: functional, HEp-2
Human alphaherpesvirus 1 = assay: Antiviral activity against HSV1 infected in human Hep2 cells assessed as virus-induced cytopathic effect after 3 days; format: functional, organism-based; settings: Human alphaherpesvirus 1, HEp-2, 72 h
[15] = Selectivity index, […] for human Hep2 cells; format: functional, HEp-2
[16] = Cytotoxicity against RSV A-2 infected human Hep2 cells after 3 days; format: cell-based; settings: HEp-2, 72 h

C[C@@H]1O[C@@H](O[C@@H]2[C@@H](O)[C@H](OCCc3ccc(O)c(O)c3)O[C@H](COC(=O)/C=C/c3ccc(O)c(O)c3)[C@H]2O)[C@H](O)[C@H](O)[C@H]1O [ISOACTEOSIDE]
Ratio IC50/EC50 [1]: 735
Ratio IC50/EC50 [2]: 84
EC50 [3]: 1.1 µg/mL (≈ 1.76 µM)
EC50 [4]: 0.17 µg/mL (≈ 0.272 µM)
IC50 [5]: 30 µg/mL (≈ 48 µM)
IC50 [6]: 75 µg/mL (≈ 120 µM)
IC50 [7]: 27 µg/mL (≈ 43.2 µM)
IC50 ([8]; read-out: IC50): 51.4 µg/mL (≈ 82.3 µM)
IC50 [9]: 125 µg/mL (≈ 200 µM)
IC50 [10]: 89 µg/mL (≈ 142 µM)
EC50 [11]: 0.62 µg/mL (≈ 0.993 µM)

C[C@@H]1O[C@@H](O[C@H]2[C@H](O)[C@@H](COC(=O)/C=C/c3ccc(O)c(O)c3)O[C@@H](OCCc3ccc(O)c(O)c3)[C@@H]2O[C@@H]2OC[C@](O)(CO)[C@@H]2O)[C@H](O)[C@H](O)[C@H]1O [LUTEOSIDE B]
Ratio IC50/EC50 [1]: 780
Ratio IC50/EC50 [2]: >19
EC50 [4]: 0.23 µg/mL (≈ 0.304 µM)
IC50 [5]: 93 µg/mL (≈ 123 µM)
IC50 [7]: 90 µg/mL (≈ 119 µM)
IC50 ([8]; read-out: IC50): > 67 µg/mL
IC50 [9]: 180 µg/mL (≈ 238 µM)
EC50 [11]: 3.4 µg/mL (≈ 4.49 µM)

CC(=O)O[C@@H]1[C@@H](OC(C)=O)[C@H](C)O[C@@H](O[C@@H]2[C@@H](OC(C)=O)[C@H](OCCc3ccc(O)c(O)c3)O[C@H](COC(=O)/C=C/c3ccc(O)c(O)c3)[C@H]2OC(C)=O)[C@@H]1OC(C)=O
Ratio IC50/EC50 [2]: 8.2
IC50 ([8]; read-out: IC50): 15.9 µg/mL (≈ 19 µM)
EC50 [11]: 1.93 µg/mL (≈ 2.31 µM)

CC(=O)OC[C@H]1O[C@@H](OCCc2ccc(O)c(O)c2)[C@H](O[C@@H]2OC[C@](O)(CO)[C@@H]2O)[C@@H](O[C@@H]2O[C@@H](C)[C@H](O)[C@@H](O)[C@H]2O)[C@@H]1OC(=O)/C=C/c1ccc(O)c(O)c1 [LUTEOSIDE A]
Ratio IC50/EC50 [1]: 16
Ratio IC50/EC50 [2]: 89
EC50 [4]: 11 µg/mL (≈ 13.8 µM)
IC50 ([8]; read-out: IC50): 77 µg/mL (≈ 96.4 µM)
IC50 [9]: 180 µg/mL (≈ 225 µM)
EC50 [11]: 0.87 µg/mL (≈ 1.09 µM)

Nc1nc2c(ncn2COC(CO)CO)c(=O)[nH]1 [GANCICLOVIR]
Ratio IC50/EC50 [12]: >20
EC50 (Murine cytomegalovirus): 5 µg/mL (≈ 19.6 µM)
IC50 [6]: 840 µg/mL (≈ 3290 µM)
EC50 (Human alphaherpesvirus 3): 26.7 µg/mL (≈ 105 µM)
IC50 [10]: > 100 µg/mL

Nc1nc2c(ncn2COCCO)c(=O)[nH]1 [ACYCLOVIR]
EC50 (Human alphaherpesvirus 2): 2.3 µg/mL (≈ 10.2 µM)
Ratio IC50/EC50 [13]: >250
IC50 [5]: > 67 µg/mL
Ratio IC50/EC50 [14]: >4.3
IC50 [7]: > 10 µg/mL
EC50 (Human alphaherpesvirus 1): 0.26 µg/mL (≈ 1.15 µM)

C[C@@H]1O[C@@H](O[C@@H]2[C@@H](O)[C@H](OCCc3ccc(O)c(O)c3)O[C@H](CO)[C@H]2OC(=O)/C=C/c2ccc(O)c(O)c2)[C@H](O)[C@H](O)[C@H]1O [ACETOSIDE]
Ratio IC50/EC50 [1]: 415
Ratio IC50/EC50 [2]: 85
EC50 [3]: 9.7 µg/mL (≈ 15.5 µM)
EC50 [4]: 0.26 µg/mL (≈ 0.416 µM)
IC50 [7]: 71 µg/mL (≈ 114 µM)
IC50 [8]: 76.9 µg/mL (≈ 123 µM)
IC50 [9]: 108 µg/mL (≈ 173 µM)
IC50 [10]: 44 µg/mL (≈ 70.4 µM)
EC50 [11]: 0.8 µg/mL (≈ 1.28 µM)

NC(=O)c1ncn([C@@H]2O[C@H](CO)[C@@H](O)[C@H]2O)n1 [RIBAVIRIN]
Ratio IC50/EC50 [1]: 10.8
Ratio IC50/EC50 [2]: 19
EC50 [3]: 2.2 µg/mL (≈ 9.01 µM)
Ratio IC50/EC50 [15]: 11
EC50 [4]: 2.3 µg/mL (≈ 9.42 µM)
IC50 [16]: 25 µg/mL (≈ 102 µM)
IC50 ([8]; read-out: IC50): 35 µg/mL (≈ 143 µM)
IC50 [9]: 25 µg/mL (≈ 102 µM)
EC50 [11]: 1.8 µg/mL (≈ 7.37 µM)

COc1cc(/C=C/C(=O)OC[C@H]2O[C@@H](OCCc3ccc(O)c(O)c3)[C@H](O[C@@H]3OC[C@](O)(CO)[C@@H]3O)[C@@H](O[C@@H]3O[C@@H](C)[C@H](O)[C@@H](O)[C@H]3O)[C@@H]2O)ccc1O [LUTEOSIDE C]
Ratio IC50/EC50 [1]: >28
Ratio IC50/EC50 [2]: 12
EC50 [4]: 12 µg/mL (≈ 15.6 µM)
IC50 ([8]; read-out: IC50): 189 µg/mL (≈ 245 µM)
IC50 [9]: > 330 µg/mL
EC50 [11]: 15.5 µg/mL (≈ 20.1 µM)

CC(=O)OC[C@H]1O[C@@H](OCCc2ccc(O)c(O)c2)[C@H](OC(C)=O)[C@@H](O[C@@H]2O[C@@H](C)[C@H](OC(C)=O)[C@@H](OC(C)=O)[C@H]2OC(C)=O)[C@@H]1OC(=O)/C=C/c1ccc(O)c(O)c1
Ratio IC50/EC50 [2]: 4.4
IC50 ([8]; read-out: IC50): 26.2 µg/mL (≈ 31.4 µM)
EC50 [11]: 5.87 µg/mL (≈ 7.03 µM)

CC(=O)Oc1ccc(/C=C/C(=O)OC[C@H]2O[C@@H](OCCc3ccc(OC(C)=O)c(OC(C)=O)c3)[C@H](OC(C)=O)[C@@H](O[C@@H]3O[C@@H](C)[C@H](OC(C)=O)[C@@H](OC(C)=O)[C@H]3OC(C)=O)[C@@H]2OC(C)=O)cc1OC(C)=O [ISOVERBASCOSIDE NOAACETATE]
Ratio IC50/EC50 [2]: 3.3
IC50 ([8]; read-out: IC50): 11.2 µg/mL (≈ 11.2 µM)
EC50 [11]: 3.4 µg/mL (≈ 3.39 µM)

CC(=O)OC[C@H]1O[C@@H](OCCc2ccc(OC(C)=O)c(OC(C)=O)c2)[C@H](OC(C)=O)[C@@H](O[C@@H]2O[C@@H](C)[C@H](OC(C)=O)[C@@H](OC(C)=O)[C@H]2OC(C)=O)[C@@H]1OC(=O)/C=C/c1ccc(OC(C)=O)c(OC(C)=O)c1 [VERBASCOSIDE NONAACETATE]
IC50 ([8]; read-out: IC50): 33.7 µg/mL (≈ 33.6 µM)
